# Bioassay records: PubChem, Broad Institute
# Shown are actives, neighbours in structure and some others; about 2.2% of the full set was active somewhere.
# C2C12 statin – suppressors of statin myotoxicity in C2C12 myotubes, primary screen, cell-based, single point, plate reader; rescue of ATP level, % at 7.49 µM; C2C12 myotubes + simvastatin, ATP luminescence, 48 h; scaled: DMSO 0, geranylgeraniol control 100; 330,000 tested, 0.78% active;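 active = mean ATP rescue above about 67%, or every replicate alone reaching that limit, limit read from the data, passing the limit was not always enough; inconclusive = no clear call, values can overlap the other calls; inactive = mean under the limit and some replicate under it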;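 also: myotubes were challenged with 10 µM simvastatin during compound exposure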
# E-sel inducer – E-selectin induction in HUVECs, primary screen, imaging, HUVEC, immunofluorescence imaging, single point. 260,000 tested, 0.37% active. P16581. activation, % at 7.58 µM. normalized: neutral wells 0, TNF-alpha wells 100;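 active = mean E-selectin-positive cell signal at least 10% of the positive control, reached in at least 60% of replicates, without over 20% cell loss; inconclusive = no rule given, readout overlaps actives, possibly toxicity-flagged; inactive = the rest, including those meeting only one limit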
# Target sequence (P16581 whole entry, looked up): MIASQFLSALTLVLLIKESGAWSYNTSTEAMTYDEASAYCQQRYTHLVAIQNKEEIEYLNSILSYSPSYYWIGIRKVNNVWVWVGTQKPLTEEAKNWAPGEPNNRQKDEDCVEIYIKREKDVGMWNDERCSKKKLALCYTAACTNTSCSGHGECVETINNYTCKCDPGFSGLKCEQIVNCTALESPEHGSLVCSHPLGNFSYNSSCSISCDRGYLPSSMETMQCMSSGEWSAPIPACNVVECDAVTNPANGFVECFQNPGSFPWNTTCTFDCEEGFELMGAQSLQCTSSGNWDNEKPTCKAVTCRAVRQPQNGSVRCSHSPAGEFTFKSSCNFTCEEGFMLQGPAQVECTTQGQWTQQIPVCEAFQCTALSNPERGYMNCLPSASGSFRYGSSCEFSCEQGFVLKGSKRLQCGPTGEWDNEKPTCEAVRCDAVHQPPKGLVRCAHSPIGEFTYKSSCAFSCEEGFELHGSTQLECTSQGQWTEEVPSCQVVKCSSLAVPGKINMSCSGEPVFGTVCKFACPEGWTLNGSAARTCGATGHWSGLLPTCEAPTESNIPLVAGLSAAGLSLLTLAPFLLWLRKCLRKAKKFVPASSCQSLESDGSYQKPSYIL
#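 Read-out: % PE-positive cells | Test system: HUVEC | Doses: One compound dose added by pin transfer | Buffer or medium: EGM-2 over gelatin coat | Signal: Immunofluorescence imaging | Benchmarks: TNF-alpha, DMSO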
# DENV2 CPE – inhibitors of DENV2 cytopathic effect, primary screen, cell-based, plate reader, single concentration; 350,000 tested, 1.7% active; AID 651640, 2012; CPE inhibition, % at 9.99 µM; DENV2-infected cells, cytopathic effect rescue; in the data active = CPE inhibition above about 20%, passing the limit was not always enough; inconclusive = no clear call, values can overlap the other calls; tested in BHK-21 cells;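 also: 0% = median of neutral control wells and 100% = median of positive control wells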
# The depositor's hits bear a star; u = inconclusive; x = no result given; ! = a repeat was not active.
SMILES,C2C12 statin,E-sel inducer,DENV2 CPE
COc1cccc(NC(=O)N2[C@@H]3CNC[C@H]2C3c2ccc(/C=C/c3ccccc3)cc2)c1 (some centres undefined),x,0,89*!
CCc1cnc(N2[C@H](CO)[C@H](c3ccc(C4=CCCCC4)cc3)[C@@H]2C#N)s1,-48,1,29*
Cc1noc(C)c1NC(=O)N(C)C[C@@H]1Oc2ccc(N(C)C)cc2CC(=O)N([C@H](C)CO)C[C@H]1C,20,0,-9
COc1ccc(C#Cc2ccc([C@@H]3[C@@H](CO)N4CCCCN(C(=O)c5ccncc5)C[C@H]34)cc2)cc1,-53,0,28*
COc1ccc(CNC(=O)C[C@@H]2C=C[C@H](NC(=O)c3cccc(F)c3)[C@@H](CO)O2)cc1,6,0,0
C[C@@H]1CCCCO[C@H](CN(C)C(=O)Nc2ccc(C(F)(F)F)cc2)[C@@H](C)CN([C@@H](C)CO)C(=O)c2cc(NC(=O)c3ccccc3)ccc2O1,16,0,-2
C[C@@H]1CN([C@H](C)CO)C(=O)c2ccccc2-c2ccccc2CO[C@H]1CN(C)S(=O)(=O)c1cn(C)cn1,x,0,-1
Cc1noc(C)c1NC(=O)N(C)C[C@@H]1OCCCC[C@@H](C)Oc2ccc(NC(=O)Nc3ccc(C(F)(F)F)cc3)cc2C(=O)N([C@H](C)CO)C[C@@H]1C,-12,0,1
CC(=O)N(C)C[C@@H]1Oc2ncc(C#Cc3cccnc3)cc2C(=O)N([C@@H](C)CO)C[C@@H]1C,x,0,-3
CCCC(=O)Nc1ccc2c(c1)C(=O)N(C)C[C@@H](OC)[C@H](C)CN(C(=O)CN1CCOCC1)[C@H](C)CO2,-6,0,2
O=C(c1ccncc1)N1CC2(C1)[C@H](c1ccccc1)[C@H](CO)N2CC1CC1,x,0,-1
CCNC(=O)C[C@@H]1CC[C@H]2[C@@H](COc3ccc(NC(C)=O)cc3C(=O)N2C)O1,6,0,-3
COc1cccc(-c2ccc3n(c2=O)C[C@H]2[C@H](CO)[C@@H](C(=O)N(C)C)[C@@H]3N2CC2CC2)c1,5,0,5
COc1ccc(S(=O)(=O)N(C)C[C@H]2OCCCC[C@@H](C)Oc3ccc(NS(C)(=O)=O)cc3C(=O)N([C@H](C)CO)C[C@@H]2C)cc1,x,0,10
Cc1ccc2nc(-c3cccc(Br)c3)c(Cc3cccc(Cl)c3)n2c1,5,x,54*
COc1ccc(NC(=O)N(C)C[C@@H]2Oc3ccc(NC(=O)Cc4ccccc4)cc3C(=O)N([C@H](C)CO)C[C@@H]2C)cc1,1,0,1
C[C@H]1CN([C@@H](C)CO)C(=O)c2cc(-c3cccc(F)c3)cnc2O[C@@H]1CN(C)CC1CCOCC1,2,0,-3
C/C(C=O)=C/c1ccccc1,7,x,91*
COc1ccc(C(=O)COC(=O)CCN=C2NS(=O)(=O)c3ccccc32)c(OC)c1,x,x,82*
Cc1cccc(NC(=O)NNS(=O)(=O)c2ccc(F)cc2)c1,x,-2,x
O=C(NC1CCCC1)C(c1ccc(F)cc1)N(C(=O)Cc1cccs1)c1ccc2c(c1)OCCO2 (centres undefined),26,x,x
C[C@H]1CN([C@@H](C)CO)C(=O)c2cc(C#Cc3ccccc3F)cnc2O[C@@H]1CN(C)C(=O)Cc1cccnc1,6,0,1
COc1cccc(-c2csc(N3CCN(C(=O)Nc4ccc(F)cc4)CC3)n2)c1,8,x,x
COC(=O)C[C@@H]1CC[C@@H]2[C@@H](COc3ccc(NC(=O)c4ccc(F)c(F)c4)cc3C(=O)N2C)O1,2,0,11
CC(C)OC(=O)c1cccnc1N1CCN(c2cccc(Cl)c2)CC1,x,34*,-1
SMILES,C2C12 statin,E-sel inducer,DENV2 CPE
Cc1ccc(S(=O)(=O)Nc2ccc3c(c2)CC(=O)N([C@H](C)CO)C[C@H](C)[C@H](CN(C)Cc2ccc(Cl)c(Cl)c2)O3)cc1,5,0,-3
C[C@@H]1CCCCO[C@@H](CN(C)Cc2ccncc2)[C@@H](C)CN([C@@H](C)CO)C(=O)c2cc(NC(=O)CCC(F)(F)F)ccc2O1,4,1,-2
C[C@@H]1CN([C@@H](C)CO)C(=O)c2cc(C#CC3CCCC3)cnc2O[C@H]1CN(C)C(=O)C1CC1,-1,0,28*
CC(C)NC(=O)N(C)C[C@@H]1Oc2ccc(NS(C)(=O)=O)cc2C(=O)N([C@H](C)CO)C[C@H]1C,3,0,-4
COCC(=O)N1C[C@H]2CON(C)[C@H]2C[C@H]1c1cccc(-c2ccccc2)c1,10,0,34*
C/C=C/c1ccc([C@H]2[C@@H](CO)N3CCCCN(C(=O)Nc4ccc(F)cc4)C[C@H]23)cc1,-31,0,u
Cc1ccc(S(=O)(=O)Nc2ccc3c(c2)CC(=O)N([C@H](C)CO)C[C@H](C)[C@H](CN(C)S(=O)(=O)c2ccc(C)cc2)O3)cc1,u,0,-1
O=C(NCC1CC1)[C@H]1[C@H](CO)[C@H]2Cn3c(ccc(-c4ccccc4F)c3=O)[C@@H]1N2Cc1ccncc1,-9,0,9
O=C(NCc1ccc(Cl)c(Cl)c1)c1cc(C2CCCCN2C(=O)OCCF)on1 (centres undefined),-5,2,30*
C[C@@H]1CN([C@@H](C)CO)S(=O)(=O)c2ccc(C3=CCCC3)cc2O[C@H]1CN(C)Cc1cccc(C(=O)O)c1,-7,0,-9
CCOC(=O)c1sc(/N=C/N(C)C)nc1C,x,x,40*
CC1(C)CCC(=O)N2CC[C@H]3c4cc5ccccc5nc4C[C@@H]1[C@H]32,99*,0,17
Cc1cccc(C(=O)c2ccccc2C(=O)O)c1O,15,x,x
COc1cccc(NC(=O)N2[C@@H]3CNC[C@H]2C3c2ccc(-c3ccccc3)cc2)c1 (some centres undefined),x,1,99*!
CN1C(=O)c2cc(NC(=O)c3ccccc3F)ccc2OC[C@@H]2O[C@@H](CC(=O)NCc3ccc4c(c3)OCO4)CC[C@@H]21,27,0,-6
O=C(NC1CCCCC1)N1CC2(C1)[C@H](c1ccccc1)[C@H](CO)N2CC1CCOCC1,x,0,4
O=C(NC1CCN(Cc2ccccc2)CC1)c1ccc(CS(=O)c2ccccc2Cl)o1 (centres undefined),32,0,70*
CC(O)CNc1nc2sc3c(c2c(=O)n1Cc1ccco1)CCCCC3 (centres undefined),7,11,29*
CO[C@@H]1CN(C)C(=O)c2cc(NC(=O)NC(C)C)ccc2OC[C@H](C)N(Cc2ccccn2)C[C@H]1C,-6,0,-2
CC(=O)N1[C@H](CO)[C@@H](c2ccccc2)C12CN(C(=O)c1ccc3c(c1)OCO3)C2,x,0,55*
CCCSC1=N/C(=C\c2ccc3c(c2)OCO3)C(=O)S1,x,-1,x
CC(C)C(=O)Nc1ccc2c(c1)C(=O)N(C)[C@H]1CC[C@H](CC(=O)NCc3ccccc3)O[C@@H]1CO2,21,0,-1
CN1C(=O)c2cc(NS(C)(=O)=O)ccc2OC[C@@H]2O[C@H](CC(=O)NCc3ccc(-c4ccccc4)cc3)CC[C@H]21,16,1,-3
CC(C)CN(C(=O)CSc1nnc(-c2cccs2)n1N)c1c(N)n(Cc2ccccc2)c(=O)[nH]c1=O,x,2,-2
C[C@@H]1CN([C@@H](C)CO)S(=O)(=O)c2ccc(C#CCN(C)C)cc2O[C@@H]1CN(C)Cc1cccnc1,-17,1,-11
CN1CCN(C(=O)c2cc3sc4ccccc4c3s2)CC1,x,0,43*
